Values after ≈ are worked out from the molar mass of the structure shown.
How the values were obtained:
[1] = test system: Streptococcus pneumoniae; test: Antibacterial activity against Streptococcus pneumoniae MTCC 1936 assessed as growth inhibition after overnight incubation by NCCLS broth microdilution method; type: functional
How it was run: (§1)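 Broth microdilution per NCCLS in Mueller Hinton broth, compounds diluted in DMSO. Primary screen at 500, 250 and 200 µg/mL; actives retested at 100, 62.5, 50, 25 and 12.5 µg/mL. Tubes incubated overnight at 37 °C. […] Non-growing tubes subcultured overnight at 37 °C to judge bacteriostatic versus bactericidal action.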

[2] = test system: Aspergillus fumigatus; test: Antifungal activity against Aspergillus fumigatus MTCC 3008 assessed as growth inhibition after overnight incubation by NCCLS broth microdilution method; type: functional; how it was run: as §1
[3] = test system: Vibrio cholerae; test: Antibacterial activity against Vibrio cholerae MTCC 3906 assessed as growth inhibition after overnight incubation by NCCLS broth microdilution method; type: functional
[4] = test system: Candida albicans; test: Antifungal activity against Candida albicans MTCC 227 assessed as growth inhibition after overnight incubation by NCCLS broth microdilution method; type: functional; how it was run: as §1
[5] = test system: Bacillus subtilis; test: Antibacterial activity against Bacillus subtilis MTCC 441 assessed as growth inhibition after overnight incubation by NCCLS broth microdilution method; type: functional; how it was run: as §1
[6] = test system: Escherichia coli; test: Antibacterial activity against Escherichia coli MTCC 443 assessed as growth inhibition after overnight incubation by NCCLS broth microdilution method; type: functional; how it was run: as §1
[7] = Antioxidant activity of the compound assessed as ascorbic acid equivalent of ferric tripyridyl triazine reducing activity at 200 ug/mL after 15 mins by FRAP assay; type: functional
How it was run: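 FRAP, modified Benzie and Strain method. Fe(III)-TPTZ reagent made with TPTZ in 40 mM HCl, FeCl3 solution and acetate buffer pH 3.6. 200 µL sample solution mixed with 3 mL reagent and held 15 min at 37 °C. Fe(II)-TPTZ read at 593 nm against an ascorbic acid standard, expressed as ascorbic acid equivalents (mmol/100 g compound).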

[8] = test system: Salmonella typhi; test: Antibacterial activity against Salmonella typhi MTCC 98 assessed as growth inhibition after overnight incubation by NCCLS broth microdilution method; type: functional, Salmonella enterica subsp. enterica serovar Typhi; conditions: Salmonella enterica
[9] = test system: Clostridium tetani; test: Antibacterial activity against Clostridium tetani MTCC 449 assessed as growth inhibition after overnight incubation by NCCLS broth microdilution method; type: functional
[10] = test system: Mycobacterium tuberculosis; test: Antitubercular activity against Mycobacterium tuberculosis H37Rv assessed as growth inhibition at 250 ug/mL after 12 to 28 days by Lowenstein-Jensen method relative to control; type: functional; conditions: read-out: GI
How it was run: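 Modified Lowenstein-Jensen method. Compound at 250 in DMSO added to liquid L-J medium, then sterilized by inspissation and incubated 24 h at 37 °C. Streaked with H37Rv harvested in 0.85% saline (5 × 10⁴ bacilli/tube) and incubated at 37 °C. Colonies read at 12, 22 and 28 days versus drug-free control; no colonies or <20 colonies scored as inhibition.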

Compound	MIC [1] [µg/mL]	MIC [2] [µg/mL]	MIC [3] [µg/mL]	MIC [4] [µg/mL]	MIC [5] [µg/mL]	MIC [6] [µg/mL]	Activity [7] [equiv]	MIC [8] [µg/mL]	MIC [9] [µg/mL]	inhibition of growth at 250 µg/mL [10] [%]
N#CC1=C(N)N(c2cccc(C(F)(F)F)c2)C2=C(C(=O)CCC2)C1c1cc2ccccc2nc1Oc1ccc(C#N)cc1 (stereo unspecified)	125 (≈ 216 µM)	1000 (≈ 1730 µM)	250 (≈ 433 µM)	1000 (≈ 1730 µM)	100 (≈ 173 µM)	200 (≈ 346 µM)	270	250 (≈ 433 µM)	250 (≈ 433 µM)	52
CC1(C)S[C@@H]2[C@H](NC(=O)[C@H](N)c3ccccc3)C(=O)N2[C@H]1C(=O)O [AMPICILLIN]	100 (≈ 286 µM)	–	100 (≈ 286 µM)	–	250 (≈ 715 µM)	100 (≈ 286 µM)	–	100 (≈ 286 µM)	250 (≈ 715 µM)	–
N#CC1=C(N)N(c2cc(F)ccc2F)C2=C(C(=O)CCC2)C1c1cc2cc(Cl)ccc2nc1Oc1ccc(C#N)cc1 (stereo unspecified)	100 (≈ 172 µM)	1000 (≈ 1720 µM)	100 (≈ 172 µM)	250 (≈ 431 µM)	200 (≈ 345 µM)	100 (≈ 172 µM)	100	62.5 (≈ 108 µM)	100 (≈ 172 µM)	84
Cc1ccc2nc(Oc3ccc(C#N)cc3)c(C3C(C#N)=C(N)N(c4ccc(F)c(F)c4)C4=C3C(=O)CCC4)cc2c1 (stereo unspecified)	250 (≈ 447 µM)	500 (≈ 894 µM)	200 (≈ 357 µM)	250 (≈ 447 µM)	200 (≈ 357 µM)	200 (≈ 357 µM)	243	250 (≈ 447 µM)	100 (≈ 179 µM)	27
CC1(C)CC(=O)C2=C(C1)N(c1cc(F)ccc1F)C(N)=C(C#N)C2c1cc2cc(Cl)ccc2nc1Oc1ccc(C#N)cc1 (stereo unspecified)	250 (≈ 411 µM)	> 1000	250 (≈ 411 µM)	1000 (≈ 1640 µM)	100 (≈ 164 µM)	250 (≈ 411 µM)	2.17	125 (≈ 206 µM)	125 (≈ 206 µM)	87
COc1ccc2nc(Oc3ccc(C#N)cc3)c(C3C(C#N)=C(N)N(c4cccc(C(F)(F)F)c4)C4=C3C(=O)CCC4)cc2c1 (stereo unspecified)	125 (≈ 206 µM)	1000 (≈ 1650 µM)	100 (≈ 165 µM)	500 (≈ 823 µM)	200 (≈ 329 µM)	200 (≈ 329 µM)	260	125 (≈ 206 µM)	500 (≈ 823 µM)	23
N#Cc1ccc(Oc2nc3ccccc3cc2C=O)cc1	250 (≈ 911 µM)	500 (≈ 1820 µM)	250 (≈ 911 µM)	1000 (≈ 3650 µM)	200 (≈ 729 µM)	100 (≈ 365 µM)	19.2	100 (≈ 365 µM)	250 (≈ 911 µM)	42
CC1(C)CC(=O)C2=C(C1)N(c1ccc(F)c(F)c1)C(N)=C(C#N)C2c1cc2cc(Cl)ccc2nc1Oc1ccc(C#N)cc1 (stereo unspecified)	100 (≈ 164 µM)	500 (≈ 822 µM)	250 (≈ 411 µM)	500 (≈ 822 µM)	200 (≈ 329 µM)	125 (≈ 206 µM)	3.36	200 (≈ 329 µM)	125 (≈ 206 µM)	84
CC1(C)CC(=O)C2=C(C1)N(c1ccc(F)c(F)c1)C(N)=C(C#N)C2c1cc2ccccc2nc1Oc1ccc(C#N)cc1 (stereo unspecified)	200 (≈ 349 µM)	500 (≈ 872 µM)	100 (≈ 174 µM)	500 (≈ 872 µM)	200 (≈ 349 µM)	125 (≈ 218 µM)	19.6	200 (≈ 349 µM)	100 (≈ 174 µM)	64
CC1(C)CC(=O)C2=C(C1)N(c1cccc(C(F)(F)F)c1)C(N)=C(C#N)C2c1cc2ccccc2nc1Oc1ccc(C#N)cc1 (stereo unspecified)	200 (≈ 330 µM)	1000 (≈ 1650 µM)	200 (≈ 330 µM)	1000 (≈ 1650 µM)	250 (≈ 413 µM)	250 (≈ 413 µM)	20.2	200 (≈ 330 µM)	200 (≈ 330 µM)	45
N#CC1=C(N)N(c2ccc(F)c(F)c2)C2=C(C(=O)CCC2)C1c1cc2ccccc2nc1Oc1ccc(C#N)cc1 (stereo unspecified)	100 (≈ 183 µM)	> 1000	100 (≈ 183 µM)	250 (≈ 458 µM)	250 (≈ 458 µM)	100 (≈ 183 µM)	193	125 (≈ 229 µM)	100 (≈ 183 µM)	75
COc1ccc2nc(Oc3ccc(C#N)cc3)c(C3C(C#N)=C(N)N(c4ccc(F)c(F)c4)C4=C3C(=O)CCC4)cc2c1 (stereo unspecified)	200 (≈ 347 µM)	1000 (≈ 1740 µM)	250 (≈ 434 µM)	1000 (≈ 1740 µM)	200 (≈ 347 µM)	500 (≈ 869 µM)	369	500 (≈ 869 µM)	200 (≈ 347 µM)	88
O=C(O)c1cn(C2CC2)c2cc(N3CCNCC3)c(F)cc2c1=O [CIPROFLOXACIN]	50 (≈ 151 µM)	–	25 (≈ 75.4 µM)	–	–	25 (≈ 75.4 µM)	–	25 (≈ 75.4 µM)	–	–
N#Cc1ccc(Oc2nc3ccc(Cl)cc3cc2C=O)cc1	125 (≈ 405 µM)	250 (≈ 810 µM)	200 (≈ 648 µM)	> 1000	125 (≈ 405 µM)	250 (≈ 810 µM)	34.9	200 (≈ 648 µM)	125 (≈ 405 µM)	61
CCn1cc(C(=O)O)c(=O)c2cc(F)c(N3CCNCC3)cc21 [NORFLOXACIN]	10 (≈ 31.3 µM)	–	10 (≈ 31.3 µM)	–	100 (≈ 313 µM)	10 (≈ 31.3 µM)	–	10 (≈ 31.3 µM)	50 (≈ 157 µM)	–
COc1ccc2nc(Oc3ccc(C#N)cc3)c(C=O)cc2c1	200 (≈ 657 µM)	1000 (≈ 3290 µM)	250 (≈ 822 µM)	1000 (≈ 3290 µM)	250 (≈ 822 µM)	250 (≈ 822 µM)	47	100 (≈ 329 µM)	200 (≈ 657 µM)	11
CC1(C)CC(=O)C2=C(C1)N(c1cc(F)ccc1F)C(N)=C(C#N)C2c1cc2ccccc2nc1Oc1ccc(C#N)cc1 (stereo unspecified)	100 (≈ 174 µM)	1000 (≈ 1740 µM)	250 (≈ 436 µM)	500 (≈ 872 µM)	250 (≈ 436 µM)	250 (≈ 436 µM)	84.4	250 (≈ 436 µM)	200 (≈ 349 µM)	21
COc1ccc2nc(Oc3ccc(C#N)cc3)c(C3C(C#N)=C(N)N(c4cc(F)ccc4F)C4=C3C(=O)CC(C)(C)C4)cc2c1 (stereo unspecified)	250 (≈ 414 µM)	> 1000	200 (≈ 331 µM)	> 1000	250 (≈ 414 µM)	200 (≈ 331 µM)	25.4	250 (≈ 414 µM)	200 (≈ 331 µM)	54
Cc1ccc2nc(Oc3ccc(C#N)cc3)c(C3C(C#N)=C(N)N(c4cc(F)ccc4F)C4=C3C(=O)CCC4)cc2c1 (stereo unspecified)	250 (≈ 447 µM)	> 1000	62.5 (≈ 112 µM)	250 (≈ 447 µM)	125 (≈ 223 µM)	100 (≈ 179 µM)	239	50 (≈ 89.4 µM)	200 (≈ 357 µM)	80
Cc1ccc2nc(Oc3ccc(C#N)cc3)c(C=O)cc2c1	200 (≈ 694 µM)	250 (≈ 867 µM)	125 (≈ 434 µM)	> 1000	100 (≈ 347 µM)	62.5 (≈ 217 µM)	16	125 (≈ 434 µM)	100 (≈ 347 µM)	26
NYSTATIN	–	100	–	100	–	–	–	–	–	–
COC1=CC(=O)C[C@@H](C)[C@]12Oc1c(Cl)c(OC)cc(OC)c1C2=O [GRISEOFULVIN]	–	100 (≈ 283 µM)	–	500 (≈ 1420 µM)	–	–	–	–	–	–
O=C(N[C@H](CO)[C@H](O)c1ccc([N+](=O)[O-])cc1)C(Cl)Cl [CHLORAMPHENICOL]	50 (≈ 155 µM)	–	50 (≈ 155 µM)	–	50 (≈ 155 µM)	50 (≈ 155 µM)	–	50 (≈ 155 µM)	50 (≈ 155 µM)	–

— ChEMBL document CHEMBL2375307, “Synthesis and identification of β-aryloxyquinoline based diversely fluorine substituted N-aryl quinolone derivatives as a new class of antimicrobial, antituberculosis and antioxidant agents” (Eur J Med Chem, 2013)
